ChEMBL document CHEMBL1144103, “Biologically active secondary metabolites from fungi. 12.(1) oidiolactones A-F, labdane diterpene derivatives isolated from oidiodendron truncata” (1999)

Experiments:
Type in all cases: functional
[1] = test system: Priestia megaterium; test: Antibacterial activity against Bacillus megaterium at 10 mg/mL by agar diffusion test; details: read-out: IZ
Method in brief: (§1)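 Agar diffusion test. Activity is scored on a 1-4 scale by the radius of the inhibition zone: 1-10 mm = 1, 10-20 mm = 2, 20-30 mm = 3, 30-40 mm = 4.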

[2] = test system: [Chlorella] fusca; test: Herbicidal activity against Chlorella fusca at 10 mg/mL by agar diffusion test; details: Scenedesmus fuscus; read-out: IZ; method in brief: as §1
[3] = test system: Microbotryum violaceum; test: Antifungal activity against Ustilago violacea at 10 mg/mL by agar diffusion test; details: read-out: IZ; method in brief: as §1
[4] = test system: Mycotypha microspora; test: Antifungal activity against Mycotypha microspora at 10 mg/mL by agar diffusion test; details: read-out: IZ; method in brief: as §1
[5] = test system: Escherichia coli; test: Antibacterial activity against Escherichia coli at 10 mg/mL by agar diffusion test; details: read-out: IZ; method in brief: as §1
[6] = test system: Lemna minor; test: Herbicidal activity against Lemna minor assessed as growth inhibition at 10 mg/mL after 1 and 6 days relative to control
Method in brief: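 Lemna minor growth inhibition. 10 mg of sample is dissolved in 0.05 mL MeOH plus 0.05 mL acetone and added to 10 mL test medium (growth medium without sucrose) in 5 cm Petri dishes, each holding 15 plants. Plants are scored after 1 and 6 days.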

[7] = test system: Lepidium sativum; test: Herbicidal activity against Lepidium sativum assessed as growth inhibition at 10 mg/mL relative to control
[8] = test system: Aspergillus pseudoglaucus; test: Antifungal activity against Eurotium repens at 10 mg/mL by agar diffusion test; details: read-out: IZ; method in brief: as §1

## CO[C@H]1OC(=O)C=C2C1=C[C@H]1OC(=O)[C@@]3(C)CCC[C@@]2(C)[C@@H]13
[1]
  zone of inhibition at 10000 µg/mL: 1 mm
[2]
  zone of inhibition at 10000 µg/mL: 20 mm
[3]
  zone of inhibition at 10000 µg/mL: 30 mm

## CO[C@H]1OC(=O)C=C2[C@@]13O[C@@H]3[C@H]1OC(=O)[C@@]3(C)CCC[C@@]2(C)[C@@H]13
[1]
  zone of inhibition at 10000 µg/mL: 1 mm
[4]
  zone of inhibition at 10000 µg/mL: 1 mm
[5]
  zone of inhibition at 10000 µg/mL: 0 mm
[6]
  inhibition at 10000 µg/mL: > 90%
[2]
  zone of inhibition at 10000 µg/mL: 10 mm
[3]
  zone of inhibition at 10000 µg/mL: 10 mm
[7]
  inhibition at 10000 µg/mL: 100%
[8]
  zone of inhibition at 10000 µg/mL: 1 mm

## C[C@@]12CCC[C@]3(C)C4=CC(=O)O[C@@H](O)[C@]45O[C@@H]5[C@@H](OC1=O)[C@@H]23 [OIDIOLACTONE D]
[1]
  zone of inhibition at 10000 µg/mL: 0 mm
[4]
  zone of inhibition at 10000 µg/mL: 1 mm
[5]
  zone of inhibition at 10000 µg/mL: 0 mm
[2]
  zone of inhibition at 10000 µg/mL: 1 mm
[3]
  zone of inhibition at 10000 µg/mL: 1 mm
[8]
  zone of inhibition at 10000 µg/mL: 1 mm

## C[C@]12CCC[C@](C)(C(=O)O)[C@@H]1C=C[C@]1(O)COC(=O)C[C@H]21 [OIDIOLACTONE E]
[1]
  zone of inhibition at 10000 µg/mL: 0 mm
[4]
  zone of inhibition at 10000 µg/mL: 0 mm
[5]
  zone of inhibition at 10000 µg/mL: 0 mm
[2]
  zone of inhibition at 10000 µg/mL: 1 mm
[3]
  zone of inhibition at 10000 µg/mL: 1 mm
[8]
  zone of inhibition at 10000 µg/mL: 1 mm
